STK33 kinase inh: inhibitors of purified STK33 kinase, primary screen, biochemical, ADP-Glo luminescence, homogeneous, cell-free. AID 2661, 2010. MBP phosphorylation. Serine/threonine-protein kinase 33 (Homo sapiens), Q9BYT3. inhibition, % at 10 µM. 320,000 compounds, 0.073% hits;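 active means inhibition at or above 25%, using the most active replicate where run in duplicate; inactive means inhibition below 25%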
Target sequence (Q9BYT3 whole entry, looked up): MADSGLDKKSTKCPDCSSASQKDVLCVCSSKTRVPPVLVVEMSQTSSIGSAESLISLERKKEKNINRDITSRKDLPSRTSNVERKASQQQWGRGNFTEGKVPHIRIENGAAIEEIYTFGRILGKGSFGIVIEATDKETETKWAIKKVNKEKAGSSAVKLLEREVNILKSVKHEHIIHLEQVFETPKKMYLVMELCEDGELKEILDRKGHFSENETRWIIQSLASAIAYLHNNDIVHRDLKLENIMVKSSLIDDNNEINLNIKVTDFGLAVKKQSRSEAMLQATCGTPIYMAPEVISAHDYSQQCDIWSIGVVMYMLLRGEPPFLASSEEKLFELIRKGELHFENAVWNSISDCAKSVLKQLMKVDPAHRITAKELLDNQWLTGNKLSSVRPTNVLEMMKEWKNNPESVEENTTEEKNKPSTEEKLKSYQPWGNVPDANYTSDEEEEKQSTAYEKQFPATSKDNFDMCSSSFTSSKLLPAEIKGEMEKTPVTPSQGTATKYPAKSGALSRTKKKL
GSK3beta inhib: human GSK3beta kinase inhibitors, primary screen, biochemical, cell-free homogeneous, HTS; GST-GSK3beta kinase, ADP-Glo luminescence, 60 min; stronger effect = lower value; 300,000 compounds, 0.038% hits; activity score (negative = inhibition), % at 10 µM; Glycogen synthase kinase-3 beta (Homo sapiens), P49841;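 active means more than half of replicate wells score below -50%, meaning over 50% inhibition versus plate controls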
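Test system: GST-fused GSK3beta enzyme, cell-free | Quantity: 1.6 ng GST-GSK3beta enzyme per well | Reagent: 25 µM ATP with peptide substrate | Schedule: 60 min enzyme reaction, room temperature | Signal: Luminescent ADP-Glo measurement of ADP formed | Read-out basis: Score relative to plate controls | Control set: DMSO and 20 µM GW8510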
GSK3 alpha inh: blockers of GSK3A enzyme activity – biochemical, luminescence, cell-free homogeneous, HTS, primary screen; GSK-3 alpha kinase, ADP-Glo luminescence, 60 min; inhibition, % at 10 µM; 320,000 compounds, 0.1% hits; AID 2650, 2010;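 active means more than half of replicates show inhibition above 20%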;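 further: GST-tagged GSK-3 alpha with peptide substrate and 25 µM ATP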
INS-1E GSIS act: GLuc luminescence reporter in INS-1E cells, primary screen for activators of glucose-dependent secretion of insulin. INS-1E GLuc reporter insulin secretion, 2-3 h. activation, % at 16.6 µM. 370,000 compounds, 0.61% hits. AID 743287, 2014;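 active means lowest replicate activation of at least 40%, so every replicate reaches that level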
HIV Env fusion: inhibitors of HIV-1 Env-driven cell-cell fusion, primary screen, HeLa-JRFL effector, CEM21 target cells, luciferase | inhibition, % at 12.3 µM | 360,000 compounds, 1.1% hits | AID 651610, 2012;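 active means mean replicate inhibition score of at least 50 and every replicate individually at or above 50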
CDK5 p35 inh: inhibitors of human CDK5/p35 kinase, primary screen, biochemical, single concentration. Cyclin-dependent kinase 5 (Homo sapiens) + Cyclin-dependent kinase 5 activator 1 (Homo …. Recombinant CDK5/p35, ADP-Glo luminescence, 60 min. inhibition, % at 10 µM. 330,000 compounds, 0.01% hits. AID 488839, 2010;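 active means highest replicate inhibition of at least 50% and at least 75% of replicates reaching 50%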
Hits are given with their value; [ ] = remark or other dose. Hits are enriched below; roughly 1.4% of the tested compounds scored in any of these assays.

`Cc1noc(C)c1S(=O)(=O)N(C)C[C@@H]1Oc2ccc(NC(=O)NC3CCCCC3)cc2CC(=O)N([C@@H](C)CO)C[C@@H]1C` gave INS-1E GSIS act inactive and HIV Env fusion 62[16.7 µM].
For O=C(OC1CCOC1=O)c1cc(-c2ccccc2)nc2ccccc12 (configuration not stated) the results were STK33 kinase inh inactive, GSK3beta inhib inactive, GSK3 alpha inh inactive, HIV Env fusion inactive and CDK5 p35 inh inactive.
Screening C[C@H](CO)N1C[C@H](C)[C@@H](CN(C)C(=O)Cc2ccccn2)Oc2ncc(-c3cncnc3)cc2C1=O returned INS-1E GSIS act inactive and HIV Env fusion inactive.
Cc1ccc(-c2cc(C(=O)NCc3cnn(C)c3)c3cc(Br)ccc3n2)cc1 was read as STK33 kinase inh inactive, GSK3beta inhib inactive, GSK3 alpha inh inactive, INS-1E GSIS act 334.9 and CDK5 p35 inh inactive.
NS(=O)(=O)c1ccc(CCNC(=O)CN2CCN(c3ccc(F)cc3)CC2)cc1 was read as STK33 kinase inh inactive, GSK3beta inhib inactive, GSK3 alpha inh inactive, INS-1E GSIS act inactive, HIV Env fusion 64 and CDK5 p35 inh inactive.
Screening CNC(=O)CSc1nc2cccnc2n1C1CCCCC1 returned STK33 kinase inh inactive, GSK3beta inhib inactive, GSK3 alpha inh inactive, INS-1E GSIS act inactive, HIV Env fusion inactive and CDK5 p35 inh inactive.
Screening C[C@H]1CN([C@@H](C)CO)C(=O)c2cc(C#CCc3ccccc3)cnc2O[C@@H]1CN(C)C(=O)C1CC1 returned INS-1E GSIS act 72.4 and HIV Env fusion inactive.
`Cc1noc(C)c1NC(=O)N(C)C[C@@H]1OCCCC[C@H](C)Oc2ccc(NS(=O)(=O)c3ccc(F)cc3)cc2C(=O)N([C@@H](C)CO)C[C@H]1C` gave INS-1E GSIS act inactive and HIV Env fusion inactive.
`Cc1nc2ccccc2nc1N1CCCCC1` gave CDK5 p35 inh inactive.
For Cc1noc(C)c1NC(=O)Nc1ccc2c(c1)C(=O)N([C@H](C)CO)C[C@H](C)[C@H](CN(C)C(=O)Nc1cccc3ccccc13)O2 the results were INS-1E GSIS act inactive.
C=CCNc1nc(N)c([N+](=O)[O-])c(N2CCCCCC2)n1 was read as STK33 kinase inh inactive, GSK3beta inhib inactive, GSK3 alpha inh inactive, INS-1E GSIS act inactive, HIV Env fusion inactive and CDK5 p35 inh inactive.
Screening CC(=O)Nc1ccc(N/C=C(\C#N)S(=O)(=O)c2ccc(Cl)cc2)cc1 returned STK33 kinase inh inactive, GSK3beta inhib inactive, GSK3 alpha inh inactive, INS-1E GSIS act inactive, HIV Env fusion inactive and CDK5 p35 inh inactive.
`CN(CCOc1ccc(-c2ccn(S(=O)(=O)c3c(Cl)cccc3Cl)n2)cc1)c1ccccn1` gave STK33 kinase inh inactive, GSK3beta inhib inactive, GSK3 alpha inh inactive, INS-1E GSIS act inactive, HIV Env fusion inactive and CDK5 p35 inh inactive.
COc1ccc(C#Cc2ccc3c(c2)[C@@H]2[C@@H](CCN2S(=O)(=O)c2cccc(OC)c2)[C@@H](CO)N3)cc1 was read as INS-1E GSIS act inactive.
For COc1ccc(CN2CC(=O)N3[C@H]4c5ccc(OC)cc5OC[C@@H]4[C@H](c4ccccc4)[C@]3(C)C2=O)cc1 the results were STK33 kinase inh inactive, GSK3 alpha inh inactive, INS-1E GSIS act inactive, HIV Env fusion inactive and CDK5 p35 inh inactive.
O=C(Nc1nncs1)C1c2ccccc2Oc2ccccc21 was read as STK33 kinase inh inactive, GSK3beta inhib inactive, GSK3 alpha inh inactive, INS-1E GSIS act inactive, HIV Env fusion 59 and CDK5 p35 inh inactive.
For Cc1ccc(-n2nc3c(c2NC(=O)C2CC2)CS(=O)(=O)C3)cc1 the results were STK33 kinase inh inactive, GSK3beta inhib inactive, GSK3 alpha inh inactive, INS-1E GSIS act 57, HIV Env fusion inactive and CDK5 p35 inh inactive.
`CCCC(=O)Nc1ccc2c(c1)C(=O)N(C)[C@@H]1CC[C@H](CC(=O)NCc3ccccc3F)O[C@H]1CO2` gave INS-1E GSIS act inactive and HIV Env fusion inactive.
For O=C(Nc1ccc(N2CCN(C(=O)c3ccccc3)CC2)cc1)c1ccc2c(c1)OCO2 the results were STK33 kinase inh inactive, GSK3beta inhib inactive, GSK3 alpha inh inactive, HIV Env fusion inactive and CDK5 p35 inh inactive.
For O=c1c2ccc(Cl)cc2[nH]c(=S)n1CCC1=CCCCC1 the results were STK33 kinase inh inactive, GSK3beta inhib inactive, GSK3 alpha inh inactive, INS-1E GSIS act 166, HIV Env fusion inactive and CDK5 p35 inh inactive.
For CCCCn1c(SCC(=O)NCc2ccco2)nc2c(sc3ccccc32)c1=O the results were STK33 kinase inh inactive, GSK3beta inhib inactive, GSK3 alpha inh inactive, HIV Env fusion inactive and CDK5 p35 inh inactive.
For CCn1c(COc2ccc(Cl)cc2)nnc1SCc1nc2ccccc2[nH]1 the results were STK33 kinase inh inactive, GSK3beta inhib inactive, GSK3 alpha inh inactive, HIV Env fusion 114 and CDK5 p35 inh inactive.
`Cc1cccc[n+]1CCCCCCCCCC[n+]1ccccc1C` gave STK33 kinase inh inactive, GSK3beta inhib inactive, GSK3 alpha inh inactive, INS-1E GSIS act inactive, HIV Env fusion inactive and CDK5 p35 inh inactive.
Screening NC(=O)NCC#Cc1ccc2c(c1)[C@]1(C(=O)N2)[C@H](C(=O)O)[C@H]2C(=O)O[C@H](c3ccccc3)[C@H](c3ccccc3)N2[C@@H]1c1ccc(O)cc1 returned HIV Env fusion inactive.
COc1ccc(NC(=O)N(C)C[C@@H]2Oc3ncc(C#CCC(C)C)cc3C(=O)N([C@@H](C)CO)C[C@@H]2C)cc1 was read as INS-1E GSIS act inactive and HIV Env fusion inactive.
For O=C1N[C@@H](Cc2ccccc2)COCc2cn(nn2)CC[C@@H]1Cc1cccc(Cl)c1 the results were INS-1E GSIS act inactive.
COC(=O)c1ccc(CSc2nnc(-c3ccncc3)o2)o1 was read as STK33 kinase inh inactive, GSK3beta inhib inactive, GSK3 alpha inh 66 and CDK5 p35 inh inactive.
For CN(C)c1ccc2c(c1)[C@@H]1C[C@H](CC(=O)NCc3ccc(-c4ccccc4)cc3)O[C@@H](CO)[C@@H]1O2 the results were INS-1E GSIS act inactive and HIV Env fusion 80[16.7 µM].
For COc1cc(/C=N/n2c(-c3cc(C)[nH]n3)n[nH]c2=S)cc(OC)c1OC the results were STK33 kinase inh inactive, GSK3beta inhib inactive, GSK3 alpha inh inactive, INS-1E GSIS act inactive, HIV Env fusion inactive and CDK5 p35 inh inactive.
For COc1cc(/C(C)=N\NC(=O)CSc2nc3ccccc3n2C)ccc1O the results were STK33 kinase inh inactive, GSK3beta inhib inactive, GSK3 alpha inh inactive, INS-1E GSIS act 42, HIV Env fusion inactive and CDK5 p35 inh inactive.

Screens as filed in PubChem.
